Data on two compounds can be found in publication PMC6026531 (Molecular pharmaceutics, 2017).

The nature of series [1]: Relaxivity measurement of contrast agents. It is filed as physicochemical. The conditions noted are these: 1.5 T, in water, 37 °C.
In series [2] the test system is PC3 prostate tumor xenografts. Kind of series: In vivo MRI of PC3 tumor-bearing mice. The arrangement: species or system mouse. The conditions noted are these: T1-weighted 3D FLASH, 0.1 mmol/kg i.v., imaged at 10, 20 and 30 min, n = 5. The gist of the method:
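Male athymic nude mice carried subcutaneous PC3 xenografts (100 µL of 4×10^7 cells/mL in Matrigel) and were imaged at 5–8 mm tumor diameter on a 1.0 T scanner. Agents in saline were given i.v. at 0.1 mmol/kg Gd3+, with a gadoteridol control. Images were taken pre-contrast and every 10 min to 30 min by axial T1 spin echo (TR 500 ms, TE 8.144 ms) and coronal 3D FLASH (TR 17.362 ms, TE 6 ms, 15°). CNR was the tumor/muscle ROI signal […] normalised to noise.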

`O=C([O-])CN1CCN(CC(=O)[O-])CCN(CC(=O)O)CCN(CC(=O)[O-])CC1.[Gd+3]` [Gd-DOTA]: the r1 relaxivity in series [1] is 2.9 mM⁻¹ s⁻¹. For `CC(O)CN1CCN(CC(=O)[O-])CCN(CC(=O)[O-])CCN(CC(=O)[O-])CC1.[Gd+3]` (stereo not drawn) [Gd(HP-DO3A), gadoteridol], the “Time of peak CNR in PC3 tumors” value in series [2] is 10 min. The compound further gave a r1 relaxivity in series [1] of 2.9 mM⁻¹ s⁻¹.
